From ChEMBL document CHEMBL4138269, “Dual NAMPT/HDAC Inhibitors as a New Strategy for Multitargeting Antitumor Drug Discovery” (ACS Med Chem Lett, 2018)
Active and inactive are the calls of the source. The rule behind the calls is not given here.

Columns and labels:
A549 = assay: cells; format: functional, cell-based; settings: Homo sapiens, A549, 72 h
HCT-116 [1] = assay: Antitumor activity against human HCT116 cells xenografted in BALB/C nude mouse assessed as tumor growth inhibition at 15 mg/kg, ip bid administered for 21 consecutive days measured every 3 days; format: functional; settings: HCT-116, ip, 72 h, read-out: TGI
In short: (§1)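 HCT116 tumour xenografts were grown in nude mice. Agents were given ip twice daily for 21 consecutive days. Tumour growth and body weight were followed. Tumour growth inhibition (TGI) and relative increment ratio (T/C) were derived. Data are mean ± standard deviation, compared with the control group by Student's t test.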

Mus musculus [2] = assay: Toxicity in BALB/C nude mouse xenografted with human HCT116 cells assessed as body weight loss at 15 mg/kg, ip bid administered for 21 consecutive days measured every 3 days; format: organism-based; settings: in vivo, 72 h
In short: as §1

[3] = target: T1, Nicotinamide phosphoribosyltransferase (Homo sapiens, UniProt P43490); assay: Inhibition of NAMPT (unknown origin) using NAM as substrate incubated for 5 mins followed by substrate addition measured after 15 mins by fluorometric method
Target sequence in this assay (P43490 whole entry): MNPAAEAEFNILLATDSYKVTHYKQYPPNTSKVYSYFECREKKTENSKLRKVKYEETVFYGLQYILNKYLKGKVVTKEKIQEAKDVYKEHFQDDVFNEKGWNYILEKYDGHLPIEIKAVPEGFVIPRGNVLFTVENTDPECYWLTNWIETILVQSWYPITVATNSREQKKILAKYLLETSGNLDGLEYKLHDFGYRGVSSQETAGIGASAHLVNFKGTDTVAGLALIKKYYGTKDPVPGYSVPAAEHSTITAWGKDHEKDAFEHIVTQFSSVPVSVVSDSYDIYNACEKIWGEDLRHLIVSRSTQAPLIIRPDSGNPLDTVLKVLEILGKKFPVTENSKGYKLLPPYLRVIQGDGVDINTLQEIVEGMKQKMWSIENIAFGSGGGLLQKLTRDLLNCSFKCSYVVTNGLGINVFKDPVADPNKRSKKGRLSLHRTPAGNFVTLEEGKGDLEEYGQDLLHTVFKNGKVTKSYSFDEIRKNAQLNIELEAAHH

Histone deacetylase 1 [4] = target: T2, Histone deacetylase 1 (Homo sapiens, UniProt Q13547); assay: Inhibition of recombinant full length human C-terminal His/flag-tagged HDAC1 expressed in baculovirus infected Sf9 insect cells after 30 mins by fluorescence assay
T2 sequence (Q13547 whole entry): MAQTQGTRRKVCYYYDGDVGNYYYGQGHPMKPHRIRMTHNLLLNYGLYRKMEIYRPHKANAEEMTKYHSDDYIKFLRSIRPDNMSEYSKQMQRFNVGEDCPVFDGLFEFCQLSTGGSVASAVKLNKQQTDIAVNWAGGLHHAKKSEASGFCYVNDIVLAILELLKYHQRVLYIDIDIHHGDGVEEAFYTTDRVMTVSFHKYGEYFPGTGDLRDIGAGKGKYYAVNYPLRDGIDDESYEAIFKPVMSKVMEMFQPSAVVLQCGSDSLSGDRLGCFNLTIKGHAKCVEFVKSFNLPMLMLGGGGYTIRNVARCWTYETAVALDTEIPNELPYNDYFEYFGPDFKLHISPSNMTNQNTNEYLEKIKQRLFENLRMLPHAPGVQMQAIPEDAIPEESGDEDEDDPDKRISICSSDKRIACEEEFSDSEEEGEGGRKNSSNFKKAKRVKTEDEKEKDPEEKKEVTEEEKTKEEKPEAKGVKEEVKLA

HCT-116 [5] = assay: cells; format: functional, cell-based; settings: Homo sapiens, HCT-116, 72 h
HepG2 = assay: cells; format: functional, cell-based; settings: Homo sapiens, HepG2, 72 h
[6] = target: Histone deacetylase 3/NCoR1 (Homo sapiens, UniProt O15379); assay: Inhibition of human recombinant HDAC3/GST-tagged NCOR1 DAD (397 to 503 residues) expressed in baculovirus expression system after 30 mins by fluorescence assay
Histone deacetylase 3/NCoR1, sequence (O15379 whole entry, the tested form may be a part): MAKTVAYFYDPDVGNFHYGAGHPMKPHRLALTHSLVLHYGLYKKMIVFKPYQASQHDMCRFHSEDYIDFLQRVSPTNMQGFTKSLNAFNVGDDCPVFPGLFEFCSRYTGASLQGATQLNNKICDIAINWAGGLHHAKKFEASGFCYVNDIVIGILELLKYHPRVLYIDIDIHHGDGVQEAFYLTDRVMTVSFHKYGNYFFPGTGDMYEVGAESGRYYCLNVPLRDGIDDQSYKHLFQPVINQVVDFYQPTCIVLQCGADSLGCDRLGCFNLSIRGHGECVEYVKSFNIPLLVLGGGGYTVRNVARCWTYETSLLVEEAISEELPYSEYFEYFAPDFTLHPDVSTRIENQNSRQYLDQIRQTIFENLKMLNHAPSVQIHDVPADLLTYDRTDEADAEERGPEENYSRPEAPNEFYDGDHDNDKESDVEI
Histone deacetylase 3/NCoR1, sequence (O75376 whole entry, further chain, the tested form may be a part): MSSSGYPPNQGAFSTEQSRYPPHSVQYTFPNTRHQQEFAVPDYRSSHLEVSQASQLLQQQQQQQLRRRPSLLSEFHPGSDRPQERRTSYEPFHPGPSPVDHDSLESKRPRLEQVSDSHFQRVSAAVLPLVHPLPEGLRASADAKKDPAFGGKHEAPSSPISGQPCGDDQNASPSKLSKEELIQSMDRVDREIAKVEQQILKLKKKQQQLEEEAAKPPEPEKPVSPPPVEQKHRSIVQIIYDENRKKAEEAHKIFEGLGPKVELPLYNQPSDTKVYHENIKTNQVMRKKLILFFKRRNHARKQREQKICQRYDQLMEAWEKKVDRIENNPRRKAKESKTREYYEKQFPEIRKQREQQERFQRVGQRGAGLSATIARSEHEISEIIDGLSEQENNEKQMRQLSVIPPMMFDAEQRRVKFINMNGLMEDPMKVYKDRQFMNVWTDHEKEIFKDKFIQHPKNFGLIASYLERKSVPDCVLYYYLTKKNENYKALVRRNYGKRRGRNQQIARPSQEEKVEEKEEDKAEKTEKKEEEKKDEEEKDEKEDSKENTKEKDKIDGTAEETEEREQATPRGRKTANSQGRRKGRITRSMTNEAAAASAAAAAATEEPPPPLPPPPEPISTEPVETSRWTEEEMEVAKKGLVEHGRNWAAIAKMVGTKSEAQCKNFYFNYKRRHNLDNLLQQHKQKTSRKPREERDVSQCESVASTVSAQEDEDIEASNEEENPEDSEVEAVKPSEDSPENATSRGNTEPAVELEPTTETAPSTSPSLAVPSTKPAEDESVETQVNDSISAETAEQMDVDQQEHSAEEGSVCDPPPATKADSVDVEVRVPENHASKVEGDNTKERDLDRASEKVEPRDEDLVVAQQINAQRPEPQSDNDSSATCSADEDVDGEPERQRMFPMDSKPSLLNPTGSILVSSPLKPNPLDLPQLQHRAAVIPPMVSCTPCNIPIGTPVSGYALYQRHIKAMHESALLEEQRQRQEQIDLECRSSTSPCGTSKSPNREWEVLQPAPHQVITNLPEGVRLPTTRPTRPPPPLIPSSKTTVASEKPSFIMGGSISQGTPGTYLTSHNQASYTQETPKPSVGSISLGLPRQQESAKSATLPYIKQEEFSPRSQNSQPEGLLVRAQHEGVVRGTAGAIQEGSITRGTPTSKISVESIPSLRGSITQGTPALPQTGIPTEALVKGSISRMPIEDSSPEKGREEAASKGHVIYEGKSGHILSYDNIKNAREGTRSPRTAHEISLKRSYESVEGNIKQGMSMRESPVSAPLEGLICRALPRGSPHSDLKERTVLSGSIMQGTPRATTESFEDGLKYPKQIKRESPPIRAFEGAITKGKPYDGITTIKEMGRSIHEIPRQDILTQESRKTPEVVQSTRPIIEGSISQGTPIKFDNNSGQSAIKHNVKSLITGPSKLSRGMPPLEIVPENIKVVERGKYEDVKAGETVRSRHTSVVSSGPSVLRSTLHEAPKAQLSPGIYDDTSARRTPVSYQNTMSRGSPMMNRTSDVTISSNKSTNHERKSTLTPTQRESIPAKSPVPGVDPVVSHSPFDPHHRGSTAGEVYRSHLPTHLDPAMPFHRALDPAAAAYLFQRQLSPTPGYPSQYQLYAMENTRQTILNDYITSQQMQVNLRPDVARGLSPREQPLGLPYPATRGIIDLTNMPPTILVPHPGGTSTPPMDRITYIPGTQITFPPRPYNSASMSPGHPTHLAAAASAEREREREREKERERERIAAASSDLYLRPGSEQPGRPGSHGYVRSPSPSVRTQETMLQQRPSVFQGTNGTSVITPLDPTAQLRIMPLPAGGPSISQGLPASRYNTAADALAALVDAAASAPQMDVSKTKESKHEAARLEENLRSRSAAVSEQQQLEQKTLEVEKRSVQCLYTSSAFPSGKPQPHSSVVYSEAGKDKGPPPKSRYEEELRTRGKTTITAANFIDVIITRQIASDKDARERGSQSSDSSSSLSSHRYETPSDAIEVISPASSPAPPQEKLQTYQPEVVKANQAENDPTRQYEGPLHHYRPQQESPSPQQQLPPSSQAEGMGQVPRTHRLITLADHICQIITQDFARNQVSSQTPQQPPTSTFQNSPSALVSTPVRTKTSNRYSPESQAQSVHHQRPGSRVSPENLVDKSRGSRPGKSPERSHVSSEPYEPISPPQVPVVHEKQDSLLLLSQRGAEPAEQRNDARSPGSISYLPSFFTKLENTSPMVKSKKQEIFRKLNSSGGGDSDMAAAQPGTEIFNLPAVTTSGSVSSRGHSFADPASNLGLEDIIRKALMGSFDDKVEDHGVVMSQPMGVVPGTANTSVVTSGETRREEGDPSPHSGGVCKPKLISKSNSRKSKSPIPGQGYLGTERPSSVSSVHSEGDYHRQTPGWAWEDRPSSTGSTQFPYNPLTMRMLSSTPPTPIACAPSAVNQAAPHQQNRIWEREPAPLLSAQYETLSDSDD

[7] = target: T3, Protein deacetylase HDAC6 (Homo sapiens, UniProt Q9UBN7); assay: Inhibition of recombinant human full length C-terminal flag-tagged HDAC6 expressed in baculovirus infected Sf9 insect cells after 30 mins by fluorescence assay
T3 sequence (Q9UBN7 whole entry): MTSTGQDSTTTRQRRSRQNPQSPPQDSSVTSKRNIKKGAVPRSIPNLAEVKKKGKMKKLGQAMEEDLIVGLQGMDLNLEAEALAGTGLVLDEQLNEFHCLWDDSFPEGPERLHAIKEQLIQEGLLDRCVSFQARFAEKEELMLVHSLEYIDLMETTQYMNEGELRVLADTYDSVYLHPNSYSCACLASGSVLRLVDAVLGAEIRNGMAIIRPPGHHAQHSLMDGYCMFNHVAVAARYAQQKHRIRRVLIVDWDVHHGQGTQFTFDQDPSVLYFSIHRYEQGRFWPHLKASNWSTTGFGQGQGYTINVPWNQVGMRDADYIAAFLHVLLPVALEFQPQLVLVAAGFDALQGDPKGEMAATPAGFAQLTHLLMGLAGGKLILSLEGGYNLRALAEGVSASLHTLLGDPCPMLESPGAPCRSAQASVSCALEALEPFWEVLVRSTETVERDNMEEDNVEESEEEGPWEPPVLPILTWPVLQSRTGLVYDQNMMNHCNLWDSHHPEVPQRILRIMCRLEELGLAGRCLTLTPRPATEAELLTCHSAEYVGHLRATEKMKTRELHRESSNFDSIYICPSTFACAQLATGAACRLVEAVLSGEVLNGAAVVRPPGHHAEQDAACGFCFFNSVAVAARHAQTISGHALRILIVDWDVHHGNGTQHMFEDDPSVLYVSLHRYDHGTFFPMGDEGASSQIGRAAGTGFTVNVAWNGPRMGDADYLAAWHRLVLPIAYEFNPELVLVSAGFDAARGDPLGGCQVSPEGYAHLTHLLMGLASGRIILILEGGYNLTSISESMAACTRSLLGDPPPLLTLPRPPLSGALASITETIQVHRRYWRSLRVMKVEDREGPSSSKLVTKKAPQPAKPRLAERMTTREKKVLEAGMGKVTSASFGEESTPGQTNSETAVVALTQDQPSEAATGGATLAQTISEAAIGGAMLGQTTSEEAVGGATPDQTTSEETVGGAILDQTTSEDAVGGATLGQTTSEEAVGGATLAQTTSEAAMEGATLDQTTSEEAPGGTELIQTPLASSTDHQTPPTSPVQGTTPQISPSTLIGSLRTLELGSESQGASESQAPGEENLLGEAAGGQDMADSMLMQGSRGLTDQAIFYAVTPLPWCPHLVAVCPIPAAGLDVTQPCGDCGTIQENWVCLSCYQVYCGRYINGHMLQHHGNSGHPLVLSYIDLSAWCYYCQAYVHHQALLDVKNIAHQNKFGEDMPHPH

[8] = target: T1, Nicotinamide phosphoribosyltransferase; assay: Binding affinity to NAMPT in human HCT116 cells assessed as change in melting temperature at 10 uM after 3 hrs by CETSA; format: cell-based
Target sequence in this assay (P43490 whole entry, looked up): as the sequence (P43490 whole entry) above

Histone deacetylase 1 [9] = target: T2, Histone deacetylase 1; assay: Potency index, ratio of SAHA IC50 to compound IC50 for recombinant human full length C-terminal His/flag-tagged HDAC1 expressed in baculovirus infected Sf9 insect cells
Histone deacetylase 2 = Histone deacetylase 2 (Homo sapiens, UniProt Q92769)
Histone deacetylase 4 = Histone deacetylase 4 (Homo sapiens, UniProt P56524); assay: Inhibition of recombinant human N-terminal GST-tagged HDAC4 (612 to end residues) expressed in baculovirus infected Sf9 insect cells after 30 mins by fluorescence assay
Histone deacetylase 4, sequence (P56524 whole entry): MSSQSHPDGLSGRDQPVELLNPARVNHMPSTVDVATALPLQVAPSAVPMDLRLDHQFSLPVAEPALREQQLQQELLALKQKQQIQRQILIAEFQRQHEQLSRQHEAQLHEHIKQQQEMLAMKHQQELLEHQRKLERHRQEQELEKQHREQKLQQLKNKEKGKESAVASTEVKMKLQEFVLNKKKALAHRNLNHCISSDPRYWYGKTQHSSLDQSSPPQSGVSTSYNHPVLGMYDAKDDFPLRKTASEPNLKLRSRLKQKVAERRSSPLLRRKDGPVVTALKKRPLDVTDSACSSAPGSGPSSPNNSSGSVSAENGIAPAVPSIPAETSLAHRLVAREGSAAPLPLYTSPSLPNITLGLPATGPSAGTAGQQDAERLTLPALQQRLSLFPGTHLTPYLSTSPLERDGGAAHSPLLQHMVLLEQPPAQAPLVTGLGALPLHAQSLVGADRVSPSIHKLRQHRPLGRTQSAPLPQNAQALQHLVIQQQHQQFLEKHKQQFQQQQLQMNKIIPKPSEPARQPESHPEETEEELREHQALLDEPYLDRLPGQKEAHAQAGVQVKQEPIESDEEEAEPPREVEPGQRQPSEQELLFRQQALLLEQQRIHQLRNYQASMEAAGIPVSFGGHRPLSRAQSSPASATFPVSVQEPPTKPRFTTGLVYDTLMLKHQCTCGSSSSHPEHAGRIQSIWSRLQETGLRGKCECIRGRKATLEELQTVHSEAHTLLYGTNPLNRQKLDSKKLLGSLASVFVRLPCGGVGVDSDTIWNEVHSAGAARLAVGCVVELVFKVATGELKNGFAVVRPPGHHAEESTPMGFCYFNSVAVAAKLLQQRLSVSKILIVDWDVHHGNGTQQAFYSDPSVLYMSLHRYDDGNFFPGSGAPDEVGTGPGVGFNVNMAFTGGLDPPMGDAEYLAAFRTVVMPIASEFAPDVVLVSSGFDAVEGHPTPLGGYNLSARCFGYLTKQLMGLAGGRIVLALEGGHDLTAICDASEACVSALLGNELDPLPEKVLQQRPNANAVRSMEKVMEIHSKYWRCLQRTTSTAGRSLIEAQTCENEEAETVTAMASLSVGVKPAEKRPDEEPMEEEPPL

Histone deacetylase 8 = target: T4, Histone deacetylase 8 (Homo sapiens, UniProt Q9BY41); assay: Inhibition of recombinant human full length C-terminal His-tagged HDAC8 expressed in baculovirus infected Sf9 insect cells after 30 mins by fluorescence assay
T4 sequence (Q9BY41 whole entry): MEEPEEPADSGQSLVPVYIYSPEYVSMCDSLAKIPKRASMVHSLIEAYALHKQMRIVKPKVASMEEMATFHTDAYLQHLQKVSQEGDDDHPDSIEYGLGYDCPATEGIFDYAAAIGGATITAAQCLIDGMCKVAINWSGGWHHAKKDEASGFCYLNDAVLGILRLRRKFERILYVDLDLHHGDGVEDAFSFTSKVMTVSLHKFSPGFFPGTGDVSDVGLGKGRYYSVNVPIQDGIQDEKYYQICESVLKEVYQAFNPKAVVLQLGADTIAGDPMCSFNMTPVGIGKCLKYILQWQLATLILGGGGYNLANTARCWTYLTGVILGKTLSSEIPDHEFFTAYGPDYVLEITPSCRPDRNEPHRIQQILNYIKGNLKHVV

[10] = target: T5, Histone deacetylase (Homo sapiens) (UniProt Q13547+O15379+Q9UBN7+Q92769+Q9UQL6+Q8WUI4+Q9BY41+Q96DB2+P56524+Q9UKV0+Q969S8); assay: Inhibition of HDAC in human HCT116 cells assessed as increase in acetyl-histone H3 level at 1 to 5 uM after 24 hrs by Western blot analysis; format: cell-based
In short: (§2)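 HCT116 cells were treated for 24 h at 1 μM and 5 μM. Acetylated histone H3 and acetylated histone H4 were detected by Western blot.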

[11] = target: T5, Histone deacetylase (Homo sapiens); assay: Inhibition of HDAC in human HCT116 cells assessed as increase in acetyl-histone H4 level at 1 to 5 uM after 24 hrs by Western blot analysis; format: cell-based
In short: as §2

[12] = target: T1, Nicotinamide phosphoribosyltransferase; assay: Inhibition of NAMPT in human HCT116 cells assessed as decrease in cellular NAD+ level after 24 hrs by MTT dye based spectrophotometric analysis; format: cell-based
In short: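 HCT116 cells were exposed to a concentration series for 24 h. Cellular NAD+ level was measured and concentration–response curves were fitted.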
Target sequence in this assay (P43490 whole entry, looked up): as the sequence (P43490 whole entry) above

HCT-116 [13] = assay: animal or person; format: functional, Homo sapiens; settings: Mus musculus, HCT-116, ip, 72 h, read-out: TGI
Mus musculus [14] = assay: Toxicity in BALB/C nude mouse xenografted with human HCT116 cells assessed as body weight loss at 25 mg/kg, ip bid administered for 21 consecutive days measured every 3 days; format: organism-based; settings: in vivo, 72 h
In short: as §1

SMILES | IC50 (A549) [µM] | IC50 [3] [µM] | IC50 (Histone deacetylase 1 [4]) [µM] | IC50 (HCT-116 [5]) [µM] | IC50 (HepG2) [µM] | other results
O=C(/C=C/c1cccnc1)NCCCCC1CCN(C(=O)c2ccccc2)CC1 [DAPORINAD] | 3.7 | – | – | – | – | inhibition in vivo at 15 mg/kg (HCT-116 [1]): 39%; Activity (Mus musculus [2]): Non-Toxic
CC(C)CCN(CCCCCC(=O)NO)c1ncc(C(=O)NCCCn2ccnc2)s1 | 13 | 0.02 | 0.06 | 85 | 106 | –
CC(C)CCN(CCCCCCC(=O)NO)c1ncc(C(=O)NCCCn2ccnc2)s1 | 5.2 | 0.015 | 0.002 | 30 | 24 | IC50 [6]: 0.00067 µM; IC50 [7]: 0.00064 µM; ΔTm [8]: 3.01 °C; Ratio IC50 (Histone deacetylase 1 [9]): 10; IC50 (Histone deacetylase 2): 0.0068 µM; IC50 (Histone deacetylase 4): 12 µM; IC50 (Histone deacetylase 8): 0.204 µM; inhibition [10]: Dose-dependent effect; inhibition [11]: Dose-dependent effect; inhibition [12]: Active; inhibition in vivo at 25 mg/kg (HCT-116 [13]): 42%; Activity (Mus musculus [14]): Non-Toxic
O=C(CCCCCCC(=O)Nc1ccccc1)NO [VORINOSTAT] | – | – | – | – | – | Activity (Mus musculus [14]): Non-Toxic
O=C(NO)c1ccc(CN(Cc2ccc(F)cc2)c2ncc(C(=O)NCCCn3ccnc3)s2)cc1 | 7.3 | 0.014 | 0.046 | 99 | 79 | –
O=C(/C=C/c1ccc(CN(Cc2ccc(F)cc2)c2ncc(C(=O)NCCCn3ccnc3)s2)cc1)NO | 2.7 | 0.014 | 0.091 | 83 | 13 | –

Now from value to molecule, other results behind:

IC50 (A549) [µM] | IC50 [3] [µM] | IC50 (Histone deacetylase 1 [4]) [µM] | IC50 (HCT-116 [5]) [µM] | IC50 (HepG2) [µM] | SMILES | other results
22 | 0.47 | 0.095 | 17 | 14 | O=C(CCCCCCN(Cc1ccc(F)cc1)c1ncc(C(=O)NCc2cccnc2)s1)NO | –
19 | 0.22 | 0.036 | 12 | 7 | CC(C)CCN(CCCCCCC(=O)NO)c1ncc(C(=O)NCc2cccnc2)s1 | –
6.6 | 0.018 | 0.044 | 63 | 26 | O=C(CCCCCCCN(Cc1ccc(F)cc1)c1ncc(C(=O)NCCCn2ccnc2)s1)NO | –
54 | 0.007 | 0.1 | 19 | 30 | O=C(CCCCCN(Cc1ccc(F)cc1)c1ncc(C(=O)NCCCn2ccnc2)s1)NO | –
9.7 | 0.019 | 0.036 | 9.7 | 9.4 | O=C(CCCCCCN(Cc1ccc(F)cc1)c1ncc(C(=O)NCCCn2ccnc2)s1)NO | IC50 [6]: 0.0041 µM; IC50 [7]: 0.0062 µM; ΔTm [8]: 7.36 °C; IC50 (Histone deacetylase 2): 0.033 µM; IC50 (Histone deacetylase 4): 21 µM; IC50 (Histone deacetylase 8): 0.351 µM; inhibition [10]: Dose-dependent effect; inhibition [11]: Dose-dependent effect; inhibition [12]: Active
